Most compounds without a hit are left out; they make up all but 3.7% or so of the library.
Mdm2-MdmX inh – disrupts the human Mdm2-MdmX interaction; O15151+Q00987; SaOS-2 split-luciferase Mdm2/MdmX complementation, luminescence; inhibition, % at 8 µM; hit rate 3% among 330,000;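 active means inhibition of at least 50% at 8 µM in the primary screen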
Target sequence (O15151 whole entry, looked up): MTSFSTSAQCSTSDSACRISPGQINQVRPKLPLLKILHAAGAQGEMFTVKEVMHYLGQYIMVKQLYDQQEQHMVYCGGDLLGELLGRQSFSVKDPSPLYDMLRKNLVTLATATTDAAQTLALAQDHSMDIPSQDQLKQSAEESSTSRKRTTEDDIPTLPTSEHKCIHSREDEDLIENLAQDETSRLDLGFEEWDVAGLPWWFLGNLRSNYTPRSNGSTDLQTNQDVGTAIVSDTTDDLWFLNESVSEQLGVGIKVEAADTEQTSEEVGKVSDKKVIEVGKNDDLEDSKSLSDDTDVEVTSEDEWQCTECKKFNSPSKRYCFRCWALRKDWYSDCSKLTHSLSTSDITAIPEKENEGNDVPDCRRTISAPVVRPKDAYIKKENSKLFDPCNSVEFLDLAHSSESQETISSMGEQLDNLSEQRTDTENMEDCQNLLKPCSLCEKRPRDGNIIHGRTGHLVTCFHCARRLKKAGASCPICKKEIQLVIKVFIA
Target sequence (Q00987 whole entry, looked up): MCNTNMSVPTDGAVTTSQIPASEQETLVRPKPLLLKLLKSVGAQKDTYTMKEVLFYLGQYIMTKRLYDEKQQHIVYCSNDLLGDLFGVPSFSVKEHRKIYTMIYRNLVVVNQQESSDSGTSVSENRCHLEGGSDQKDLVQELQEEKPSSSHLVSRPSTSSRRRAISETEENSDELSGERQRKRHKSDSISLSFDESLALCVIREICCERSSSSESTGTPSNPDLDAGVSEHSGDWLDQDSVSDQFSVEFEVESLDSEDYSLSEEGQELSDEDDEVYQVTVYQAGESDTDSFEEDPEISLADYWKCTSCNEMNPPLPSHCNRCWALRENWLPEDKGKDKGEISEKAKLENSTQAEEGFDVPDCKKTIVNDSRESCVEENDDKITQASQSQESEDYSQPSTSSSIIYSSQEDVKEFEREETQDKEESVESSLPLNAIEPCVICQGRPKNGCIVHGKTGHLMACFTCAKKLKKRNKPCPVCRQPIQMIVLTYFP
Dynein cargo inh – dynein cargo transport inhibition | 3617.4 mouse cells, GR-EGFP nuclear translocation imaging; test concentration mostly 20 µM; stimulated with dexamethasone, 1 µM; active compounds read low | hit rate 0.47% among 220,000 | z-score, hits read low;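 active means plate z-score of nuclear minus cytoplasmic receptor signal below a set negative limit, without overly bright fluorescence or cell loss, cut at about -3.5 in these data, passing the limit was not always enough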;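 further: z-score of nuclear minus cytoplasmic ring GR-EGFP intensity difference per well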
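Buffer or medium: tet-free, stripped-serum medium; Also added: dexamethasone, 1.0 µM final; Technique: high-content fluorescence imaging after fixation; Times: 48 h induction, 1 h compound, 30 min dex at 37 °C; Read-out: per-cell GR-EGFP intensity, nucleus versus surrounding cytoplasmic ring, well-averaged.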
XBP1 UPR activ – activators of adaptive arm of unfolded protein response (XBP1). activation, % at 20 µM. hit rate 0.33% among 330,000. AID 463104. CHO-XBP1 luciferase reporter, IRE1-XBP1 UPR activation, luminescence; percent of tunicamycin response, DMSO as zero;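 active means versus positive control, 20 µM dose yields 30% or more activation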;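 further: 100% = tunicamycin at 10 µg/mL and 0% = DMSO only wells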
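assay system = CHO-XBP1 luciferase reporter cells | amount = 1000 cells/well | buffer or medium = F12 plus 10% FBS | compound dosing = single point, 20 µM final compound, 1% DMSO | incubation = 16-18 h cell attachment at 37 °C, then 6 h compound exposure | detection = Steady-Glo luminescence read | controls = tunicamycin 10 µg/mL and vehicle-only wells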
CHOP UPR activ – activators of apoptotic arm of unfolded protein response (CHOP); CHO-CHOP luciferase reporter, UPR activation, luminescence; percent of tunicamycin response over DMSO baseline; activation, % at 10 µM; hit rate 0.34% among 330,000; AID 449763;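 active means at 10 µM dose, activation of 40% or more, normalized to positive control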;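 further: 100% = tunicamycin at 10 µg/mL and 0% = DMSO alone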
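Test system: CHO CHOP reporter cells. Input: 500 CHO-CHOP cells per well. Medium: F12 with 10% FBS. Technique: luciferase luminescence. Measure: percent activation relative to tunicamycin control. Dosing: 10 µM compound, 0.5% DMSO. Timing: 16-18 h cell attachment, then 6 h compound exposure, 37 °C.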
Beta2AR agonist – agonists of human beta-2 adrenergic receptor inducing internalization; Am2.2-beta2AR cells, FAP receptor internalization, flow cytometry; hit rate 0.43% among 340,000; P07550; AID 504454; response, % (concentration not given with the values);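 active means response above a set limit, near 3 SD of response in nonfluorescent compounds, cut at about 42% in these data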
MDM2 E3 inh – blocks human Mdm2 ubiquitin ligase activity; cell-based MDM2 ubiquitination luciferase reporter, 2 h; 0 = plate control, 100 = twice control, blank-subtracted; AID 1230; hit rate 0.11% among 210,000; signal enhancement, % at 5 µM;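 active means signal enhancement of 30% or more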;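 further: luminescence tracks abundance of the self-degrading MDM2-luciferase fusion protein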
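test system = mammalian cells stably expressing self-ubiquitinating, self-degrading MDM2 E3–luciferase fusion | quantity = 2000 cells/well | incubation = cell settling 4 h, compound treatment 2 h, both 37 °C | signal = luminescence with SteadyLite reagent, 15 min at room temperature | evaluation = % enhancement relative to plate controls after blank subtraction | benchmarks = plate controls and plate blanks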
Mdm2 MdmX conf – human Mdm2/MdmX binding inhibition, confirmed; shares compounds with Mdm2-MdmX inh; luminescent assay; inhibition, % at 8 µM; hit rate 55% among 10,000; in the data active means inhibition above about 40%
Full FLuc ctr – counter-screen for Mdm2/MdmX inhibitors: full-length luciferase; shares compounds with Mdm2-MdmX inh; SaOS-2 full-length luciferase counterscreen, luminescence; inhibition, % at 8 µM; hit rate 77% among 6,200; AID 504607;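 active means mean inhibition at 8 µM reaching about 37%, which flags the compound as non-specific, limit read from the data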;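 further: p53-null SaOS-2 cells with luciferase driven by a doxycycline-inducible promoter; compound on cells about two nights before reading with doxycycline added after day one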
* = called active by the depositor; / = no result given.

SMILES | Mdm2-MdmX inh | Dynein cargo inh | XBP1 UPR activ | CHOP UPR activ | Beta2AR agonist | MDM2 E3 inh | Mdm2 MdmX conf | others
CCOCCCN(C(=O)c1snc(C(N)=O)c1N)C(C(=O)NC1CCCC1)c1ccc(OC)cc1 (stereo unspecified) | 10 | / | -2 | 2 | -7 | / | /
O=C(Cc1ccccc1)Nc1ccc(C(=O)NCC2COc3ccccc3O2)cc1 (stereo unspecified) | -14 | 0.22 | 0 | 2 | -13 | -6 | /
Cc1ccc(C(=O)Nc2nc(-c3ccccn3)cs2)s1 | 58* | / | 7 | 31 | 12 | / | 76* | Full FLuc ctr=35
COc1cc(C(=O)OCC(=O)NC2CCCCC2)cc(OC)c1OC | 13 | / | -1 | 0 | -9 | / | /
CCC(Sc1nc2ncccc2[nH]1)C(=O)N1CCOCC1 (stereo unspecified) | -3 | / | -2 | -1 | 2 | / | /
CC[C@@H](C)[C@H](CN[C@H](CNC)C(C)C)NC[C@@H](C)c1ccc(CC(C)C)cc1 | 98* | / | 25 | 13 | 27 | / | 100* | Full FLuc ctr=52*
Cc1ccc(CNC(=O)C2CCN(S(=O)(=O)c3ccc4c(c3)CC(C)N4C(=O)C3CC3)CC2)cc1 (stereo unspecified) | 13 | / | -6 | 2 | -27 | / | /
Cc1cc2c(N=NC(=O)C3CC3c3ccccc3)c(O)[nH]c2cc1Br (stereo unspecified) | 54* | -0.77 | -3 | 0 | 0 | 5 | -8
O=C(CCCN1C(=O)/C(=C/c2cccs2)SC1=S)Nc1ccccn1 | 56* | 1.2 | -2 | 3 | -3 | -7 | 60* | Full FLuc ctr=98*
Cc1ccc(C)c2c1c1ccccc1n2C | -4 | 0.0073 | -3 | -2 | 1 | -5 | /
Nc1nc(=S)c2ncn(C3CCCC3)c2[nH]1 | / | -1 | / | / | -6 | -6 | /
COc1ccc(CCNC(=O)C(=O)NCC2CCCN2S(=O)(=O)c2ccccc2)cc1OC (stereo unspecified) | 52* | / | 0 | 0 | 5 | / | 26
CN(C)CCNC(=O)c1coc(=O)c(Br)c1 | -16 | -0.56 | 1 | 1 | 9 | -11 | /
O=c1[nH]c(CN2CCN(c3ccc(O)cc3)CC2)nc2scc(-c3ccc(Cl)cc3)c12 | 59* | 0.5 | 3 | -1 | 11 | -14 | 54* | Full FLuc ctr=58*
O=C(CCNC(=O)c1ccc(Br)cc1)Nc1ccc(S(=O)(=O)Nc2ncccn2)cc1 | -3 | / | 1 | 0 | -5 | / | /
Cc1ccc(NC(=O)c2ncn(CCCNCC(C)c3ccccc3)n2)cc1C (stereo unspecified) | / | / | / | / | 17 | / | /
O=c1cc(O)c2sc(Nc3ccc(Cl)c(F)c3)nc2[nH]1 | 72* | 2 | 0 | -2 | 0 | / | 56* | Full FLuc ctr=45*
NS(=O)(=O)c1ccc(Sc2ccc3ccccc3c2)nc1 | 8 | / | 0 | 1 | 7 | / | /
CC(=O)Nc1ccc(Nc2nc(-c3sc(NC(C)=O)nc3C)cs2)cc1 | 58* | / | -5 | 2 | 9 | / | 23
COc1ccccc1C1=NOC(COc2ccc3c(C)cc(=O)oc3c2)C1 (stereo unspecified) | 58* | 0.71 | 16 | 1 | 44* | -2 | 58* | Full FLuc ctr=88*
O=C(Cc1cccc2ccccc12)NCCc1ccccc1 | 5 | / | -4 | 3 | -4 | / | /
O=c1cc(N/N=C/c2ccccc2)[nH]c(=O)[nH]1 | 70* | / | 5 | 3 | 4 | / | 21
Cc1ccc(C)c(C(=O)OCC(=O)Nc2cccc(S(=O)(=O)N3CCCCC3)c2)c1 | 15 | / | 1 | 4 | -6 | / | /
CC1=NN(c2nc(-c3ccc(C)cc3)cs2)C(=O)C1N=Nc1ccccc1O (stereo unspecified) | 72* | 0.59 | 1 | 2 | 26 | -8 | 80* | Full FLuc ctr=32
CSc1ccc(S(=O)(=O)Nc2c(C)cccc2C)cc1 | 15 | 0.41 | 2 | -2 | -10 | -5 | /
SMILES | Mdm2-MdmX inh | Dynein cargo inh | XBP1 UPR activ | CHOP UPR activ | Beta2AR agonist | MDM2 E3 inh | Mdm2 MdmX conf | others
Cc1ccc(C(NC(=O)C2CCCCC2)c2c(O)ccc3ccccc23)cc1 (stereo unspecified) | 80* | 0.07 | -5 | -2 | 2 | -9 | 61* | Full FLuc ctr=49*
C=Cc1ncc(OC)c2c1[nH]c1ccccc12 | 100* | / | -5 | 8 | 18 | / | 59* | Full FLuc ctr=22
Cc1ccc(/C=C/C2=NN(Cc3ccc(Cl)c(Cl)c3)C(=O)CC2)cc1 | 22 | 0.4 | -2 | -6 | 5 | / | /
N#Cc1c(SCC(=O)Nc2nccs2)nc2c(c1-c1ccco1)CCCC2 | 51* | -0.35 | 2 | -2 | 3 | -14 | 11
O=C(Nc1cc2c3c(c1)CC(=O)N3CCC2)c1ccc(Cl)cc1 | 26 | / | 1 | 4 | 1 | / | /
COC(=O)c1ccc(C(=O)NC(=S)Nc2ccc3nc(SC)sc3c2)cc1 | 81* | 0.61 | 29 | 17 | 17 | 14 | 25
Brc1ccc(N/N=C(/N=Nc2nn[nH]n2)c2ccccc2)cc1 | 77* | -1.5 | -2 | -3 | 5 | -4 | 85* | Full FLuc ctr=14
Cc1ccc(C)c(Nc2cc(C)nc(-c3ccccc3O)n2)c1 | 59* | / | -4 | 0 | -4 | / | 62* | Full FLuc ctr=49*
O=Cc1ccc(OCC(=O)NCC2CCCO2)cc1 (stereo unspecified) | 10 | / | -2 | -1 | 0 | / | /
CN(CC(=O)Nc1ccc(F)cc1)C(=O)CCc1nc2ccccc2c(=O)[nH]1 | 13 | / | -2 | -1 | 4 | / | /
Cn1nc(-c2ccc(OCC(=O)Nc3cccnc3)cc2)c2ccccc2c1=O | 64* | 2.3 | -1 | 1 | -1 | -19 | 6
Cc1ccn2c(Nc3ccccc3)c(-c3ccccn3)nc2c1 | 81* | -0.54 | 9 | 16 | 17 | -4 | 83* | Full FLuc ctr=21
Cc1cccc(NC(=O)[C@H](Cc2c[nH]c3ccccc23)NC(=O)[C@@H]2Cc3ccccc3CN2)c1 | 95* | / | -1 | 0 | 7 | / | 79* | Full FLuc ctr=27
O=C(COC(=O)CCS(=O)(=O)c1ccc(F)cc1)NC1CCCCC1 | -2 | / | 1 | 0 | -5 | / | /
O=[N+]([O-])c1ccc2c(c1)C(O)n1nc(-c3ccc(Cl)cc3Cl)nc1S2 (stereo unspecified) | 50 | 2 | -4 | 0 | 1 | -9 | 54* | Full FLuc ctr=102*
CCN(CC)C(=O)c1sc(N)c(C(=O)OC(C)C)c1C | 4 | -0.72 | 3 | 0 | -5 | -5 | /
Cc1c(N=C2N=C(NC(=O)c3ccc(F)cc3)c3ccccc32)c(=O)n(-c2ccccc2)n1C | 81* | -0.055 | 0 | 1 | -119 | -20 | 7

Assay outcomes: PubChem BioAssay, several laboratories
